Assay results: ChEMBL document CHEMBL4020727, “Synthesis and biological evaluation of largazole zinc-binding group analogs” (Bioorg Med Chem, 2017)

Experiments:
[1] = molecular target: Histone deacetylase 3/Nuclear receptor corepressor 2 (HDAC3/NCoR2) (Homo sapiens, UniProt O15379); experiment: Inhibition of full length human C-terminal His-tagged HDAC3/N-terminal GST-tagged NCOR2 (395 to 489 residues) expressed in baculovirus infected Sf9 insect cells using BPS HDAC substrate 3 after 30 mins by fluorescence assay
Chain of Histone deacetylase 3/Nuclear receptor corepressor 2 (HDAC3/NCoR2) (O15379 whole entry, the tested form may be a part): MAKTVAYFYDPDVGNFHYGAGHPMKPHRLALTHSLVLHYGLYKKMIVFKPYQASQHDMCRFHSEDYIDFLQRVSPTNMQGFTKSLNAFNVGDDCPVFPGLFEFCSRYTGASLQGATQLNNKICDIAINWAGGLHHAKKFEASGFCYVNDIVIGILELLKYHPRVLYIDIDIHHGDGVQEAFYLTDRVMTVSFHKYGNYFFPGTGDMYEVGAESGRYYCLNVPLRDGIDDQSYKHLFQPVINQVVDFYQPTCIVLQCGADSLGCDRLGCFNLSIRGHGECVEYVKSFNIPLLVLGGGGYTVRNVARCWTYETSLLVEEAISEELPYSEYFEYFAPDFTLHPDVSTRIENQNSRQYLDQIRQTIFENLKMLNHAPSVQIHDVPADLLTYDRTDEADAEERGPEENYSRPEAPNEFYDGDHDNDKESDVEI
Chain of Histone deacetylase 3/Nuclear receptor corepressor 2 (HDAC3/NCoR2) (Q9Y618 whole entry, further chain, the tested form may be a part): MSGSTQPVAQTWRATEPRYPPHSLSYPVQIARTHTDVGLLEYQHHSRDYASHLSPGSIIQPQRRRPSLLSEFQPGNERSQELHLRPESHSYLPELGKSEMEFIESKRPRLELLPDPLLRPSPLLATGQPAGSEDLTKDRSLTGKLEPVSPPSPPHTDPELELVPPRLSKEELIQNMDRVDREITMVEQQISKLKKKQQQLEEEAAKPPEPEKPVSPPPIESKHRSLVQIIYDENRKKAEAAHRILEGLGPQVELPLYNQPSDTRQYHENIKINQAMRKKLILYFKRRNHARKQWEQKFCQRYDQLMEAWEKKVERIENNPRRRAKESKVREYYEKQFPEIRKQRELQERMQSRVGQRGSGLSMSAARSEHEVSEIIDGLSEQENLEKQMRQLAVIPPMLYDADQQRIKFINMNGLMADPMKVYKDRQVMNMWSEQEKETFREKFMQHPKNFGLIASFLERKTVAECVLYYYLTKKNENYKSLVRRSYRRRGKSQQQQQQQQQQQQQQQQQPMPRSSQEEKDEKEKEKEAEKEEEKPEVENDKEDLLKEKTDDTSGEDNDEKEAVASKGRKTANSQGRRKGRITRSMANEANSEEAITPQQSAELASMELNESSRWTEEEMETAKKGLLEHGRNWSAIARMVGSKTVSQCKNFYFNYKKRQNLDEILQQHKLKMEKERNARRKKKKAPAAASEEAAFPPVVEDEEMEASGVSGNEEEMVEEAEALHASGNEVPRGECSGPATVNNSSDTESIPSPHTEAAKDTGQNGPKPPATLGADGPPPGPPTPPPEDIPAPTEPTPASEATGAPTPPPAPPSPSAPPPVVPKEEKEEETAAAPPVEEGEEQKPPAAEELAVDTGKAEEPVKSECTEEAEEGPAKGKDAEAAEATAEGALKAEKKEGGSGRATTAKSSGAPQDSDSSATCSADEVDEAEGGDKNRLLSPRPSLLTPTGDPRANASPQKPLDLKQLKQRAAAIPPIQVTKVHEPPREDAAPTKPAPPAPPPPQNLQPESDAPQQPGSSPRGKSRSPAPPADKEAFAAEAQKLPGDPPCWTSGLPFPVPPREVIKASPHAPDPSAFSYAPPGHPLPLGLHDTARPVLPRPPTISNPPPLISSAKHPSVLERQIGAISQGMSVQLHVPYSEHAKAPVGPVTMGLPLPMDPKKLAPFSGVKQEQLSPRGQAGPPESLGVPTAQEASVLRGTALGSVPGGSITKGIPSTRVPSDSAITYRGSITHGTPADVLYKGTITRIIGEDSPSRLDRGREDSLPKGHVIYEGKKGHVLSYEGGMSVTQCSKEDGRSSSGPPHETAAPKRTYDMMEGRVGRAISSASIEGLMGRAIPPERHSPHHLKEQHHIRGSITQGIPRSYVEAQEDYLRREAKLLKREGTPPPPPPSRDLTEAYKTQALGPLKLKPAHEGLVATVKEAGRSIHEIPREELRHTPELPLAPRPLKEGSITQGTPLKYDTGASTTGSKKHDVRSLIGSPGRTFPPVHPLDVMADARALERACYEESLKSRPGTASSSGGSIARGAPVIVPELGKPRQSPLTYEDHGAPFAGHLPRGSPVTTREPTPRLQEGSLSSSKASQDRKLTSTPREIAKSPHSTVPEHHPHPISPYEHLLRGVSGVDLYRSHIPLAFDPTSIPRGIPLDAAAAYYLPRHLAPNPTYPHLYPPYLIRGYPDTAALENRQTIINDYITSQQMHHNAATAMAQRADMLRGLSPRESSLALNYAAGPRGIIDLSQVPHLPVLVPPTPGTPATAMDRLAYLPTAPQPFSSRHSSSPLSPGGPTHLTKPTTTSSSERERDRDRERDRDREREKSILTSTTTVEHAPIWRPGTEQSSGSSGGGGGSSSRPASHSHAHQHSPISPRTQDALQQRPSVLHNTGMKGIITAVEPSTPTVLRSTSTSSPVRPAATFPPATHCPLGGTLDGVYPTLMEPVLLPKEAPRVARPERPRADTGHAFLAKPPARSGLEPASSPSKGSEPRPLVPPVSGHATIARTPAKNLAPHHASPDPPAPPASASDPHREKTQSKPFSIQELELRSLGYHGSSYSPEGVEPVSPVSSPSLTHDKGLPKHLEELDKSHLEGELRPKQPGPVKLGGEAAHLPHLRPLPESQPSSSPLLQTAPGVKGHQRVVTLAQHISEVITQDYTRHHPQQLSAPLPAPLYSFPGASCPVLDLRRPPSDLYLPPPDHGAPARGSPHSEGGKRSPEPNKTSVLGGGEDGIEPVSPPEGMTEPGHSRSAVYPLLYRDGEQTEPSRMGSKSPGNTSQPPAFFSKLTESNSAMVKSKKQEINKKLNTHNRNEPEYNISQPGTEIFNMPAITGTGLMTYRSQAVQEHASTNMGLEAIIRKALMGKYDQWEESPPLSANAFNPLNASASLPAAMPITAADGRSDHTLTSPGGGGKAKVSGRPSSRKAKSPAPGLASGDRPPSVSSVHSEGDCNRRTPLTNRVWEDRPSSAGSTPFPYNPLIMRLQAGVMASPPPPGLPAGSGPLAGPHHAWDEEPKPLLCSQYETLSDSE
Procedure, shortened: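 Run by a contract lab. Compound incubated with HDAC enzyme, substrate, bovine serum albumin and HDAC buffer in duplicate for 30 min at 37 °C. Activity taken as (F−Fb)/(Ft−Fb) against blank and solvent control wells; IC50 from curve fitting.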

[2] = molecular target: T1, Polyamine deacetylase HDAC10 (Homo sapiens, UniProt Q969S8); experiment: Inhibition of N-terminal GST-tagged/C-terminal His-tagged human HDAC10 (1 to 481 residues) expressed in baculovirus infected Sf9 insect cells using BPS HDAC substrate 3 after 30 mins by fluorescence assay
T1 sequence (Q969S8 whole entry): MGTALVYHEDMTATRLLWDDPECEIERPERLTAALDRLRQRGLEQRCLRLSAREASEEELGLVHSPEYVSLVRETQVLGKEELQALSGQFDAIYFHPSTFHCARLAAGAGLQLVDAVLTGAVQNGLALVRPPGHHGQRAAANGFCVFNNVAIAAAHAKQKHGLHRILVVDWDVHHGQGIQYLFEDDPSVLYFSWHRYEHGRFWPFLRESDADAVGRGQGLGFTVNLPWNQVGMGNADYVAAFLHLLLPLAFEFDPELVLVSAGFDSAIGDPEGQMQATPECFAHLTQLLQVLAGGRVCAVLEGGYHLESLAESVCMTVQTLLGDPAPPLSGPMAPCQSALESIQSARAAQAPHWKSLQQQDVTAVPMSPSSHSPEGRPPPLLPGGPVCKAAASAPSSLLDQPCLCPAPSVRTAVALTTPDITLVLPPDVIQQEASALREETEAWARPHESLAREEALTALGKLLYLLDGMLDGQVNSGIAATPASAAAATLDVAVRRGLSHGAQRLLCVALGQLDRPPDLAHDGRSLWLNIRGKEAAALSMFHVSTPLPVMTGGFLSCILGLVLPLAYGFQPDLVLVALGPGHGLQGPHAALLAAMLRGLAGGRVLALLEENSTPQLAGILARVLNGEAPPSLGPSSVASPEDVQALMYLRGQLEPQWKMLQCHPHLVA
Procedure, shortened: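 Run by a contract lab. Compound incubated with HDAC enzyme, HDAC substrate, BSA and HDAC buffer, in duplicate, at 37 °C for 30 min. Quenched with HDAC developer, then 15 min at room temperature. Fluorescence read at ex 360/em 460 nm. Percent activity = (F−Fb)/(Ft−Fb), using blank and solvent-control wells. IC50 from curve fitting.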

Compound	IC50 [1] [nM]	IC50 [2] [nM]
CC(C)[C@@H]1NC(=O)[C@]2(C)CSC(=N2)c2csc(n2)CNC(=O)C[C@@H](/C=C/CCC(=O)NO)OC1=O	29	21
CC(C)[C@@H]1NC(=O)[C@]2(C)CSC(=N2)c2csc(n2)CNC(=O)C[C@@H](/C=C/CCSCCS)OC1=O	43	3.6
